The test system of this assay is HT-29. Put plainly: Concentration required to inhibit colony formation by 50% in human colon carcinoma HT-29 cells. Format: functional, cell-based. In a few lines:
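HT-29 cells grown in Eagle's MEM with 15% heat-inactivated FBS. Exponential-phase cells (2 × 10⁵/mL) plated, treated 16-20 h later with a range of drug concentrations for 30 min at 37 °C in medium with 1% serum. Washed twice, trypsinized, replated in triplicate at 10^2, 10^3, 10^4 cells/25-cm² flask for colony counts. At least two independent experiments; untreated plating efficiency 40-65%.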
One may read the IC50 as the point on the concentration scale where inhibition reaches its midpoint. Take `CCN(CCCl)CCNc1c2ccccc2nc2ccc(OC)cc12`: the IC50 turned out to be 1100 nM.

The molecule `CCN(CCCl)CCCNc1c2ccccc2nc2ccc(OC)cc12` registered an IC50 of 370 nM. Against the preceding molecule, the IC50 is about 3-fold lower.

As for `CCN(CCCl)CCCCCCNc1c2ccccc2nc2ccc(OC)cc12`, it took 750 nM to reach half-maximal inhibition (IC50).

With `CCN(CCCl)CCCCNc1c2ccccc2nc2ccc(OC)cc12`, half-maximal inhibition (IC50) required 250 nM.

`COc1ccc2nc3ccccc3c(NCCN(CCCl)CCCl)c2c1` returned an IC50 of 110 nM. This IC50 lies about 2.3-fold lower than the previous one.

`CCN(CCCl)CCCCCNc1c2ccccc2nc2ccc(OC)cc12` returned an IC50 of 700 nM.

As for `COc1ccc2nc3ccccc3c(NCCCCN(CCCl)CCCl)c2c1`, inhibition was half-maximal at 10 nM (IC50).

For `COc1ccc2nc3ccccc3c(NCCCN(CCCl)CCCl)c2c1`, the IC50 came out at 20 nM.

The molecule `COc1ccc2nc3ccccc3c(NCCCCCN(CCCl)CCCl)c2c1` displayed an IC50 of 30 nM.

As for `COc1ccc2nc3ccccc3c(NCCCCCCN(CCCl)CCCl)c2c1`, half-maximal inhibition (IC50) was put at 60 nM.

In turn, `CCN(CC)CCCC(C)Nc1c2ccc(Cl)cc2nc2ccc(OC)cc12` (stereo unspecified) [QUINACRINE] came in with an IC50 of 55000 nM.

The record behind these values is ChEMBL document CHEMBL1127498, “Synthesis and DNA-sequence selectivity of a series of mono- and difunctional 9-aminoacridine nitrogen mustards” (J Med Chem, 1994).
